Active and inactive are the calls of the source. The rule behind the calls is not given here.
How the values were obtained:
Rattus norvegicus [1] = experiment: Antihypertensive activity in spontaneously hypertensive rat assessed as reduction in mean arterial pressure at 80 mg/kg, po up to 24 hrs; format: functional, organism-based; set-up: dose 80 mg/kg; settings: Artery
Method in brief: (§1)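 Spontaneously hypertensive rats received a single oral dose of 40 or 80 mg/kg. Systolic, diastolic and mean arterial pressure were recorded from 0 to 24 h after dosing, with heart rate monitored in parallel. Data are given as mean ± SEM (n = 8), and significance was tested against the respective control (p < 0.05, p < 0.01).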

Rattus norvegicus [2] = experiment: Toxicity in spontaneously hypertensive rat assessed as change in basal heart rate at 50 mg/kg, po measured up to 24 hrs; format: organism-based; set-up: dose 50 mg/kg, route oral; settings: in vivo
Rattus norvegicus [3] = experiment: Antihypertensive activity in spontaneously hypertensive rat assessed as reduction in diastolic arterial pressure at 80 mg/kg, po at 6 hrs; format: functional, Artery; set-up: scale not given: the % may be the effect or the level left; method in brief: as §1
Rattus norvegicus [4] = experiment: Antihypertensive activity in spontaneously hypertensive rat assessed as reduction in diastolic arterial pressure at 80 mg/kg, po up to 24 hrs; format: functional, organism-based; set-up: dose 80 mg/kg; settings: Artery; method in brief: as §1
Rattus norvegicus [5] = experiment: Antihypertensive activity in spontaneously hypertensive rat assessed as reduction in systolic arterial pressure at 80 mg/kg, po measured up to 24 hrs; format: functional, organism-based; set-up: dose 80 mg/kg; settings: Artery; method in brief: as §1
Rattus norvegicus [6] = experiment: Antihypertensive activity in spontaneously hypertensive rat assessed as reduction in systolic arterial pressure at 40 mg/kg, po measured up to 24 hrs; format: functional, organism-based; set-up: dose 40 mg/kg; settings: Artery; method in brief: as §1
Rattus norvegicus [7] = experiment: Antihypertensive activity in spontaneously hypertensive rat assessed as reduction in diastolic arterial pressure at 40 mg/kg, po at 6 hrs; format: functional, organism-based; set-up: dose 40 mg/kg; settings: Artery; method in brief: as §1

Structure (SMILES)	Activity (Rattus norvegicus [1])	Activity (Rattus norvegicus [2])	Activity (Rattus norvegicus [3]) [%]	Activity (Rattus norvegicus [4])	Activity (Rattus norvegicus [5])	Activity (Rattus norvegicus [6])	Activity (Rattus norvegicus [7])
C[C@H]1OCc2c(ccc(O)c2O)C1=O	Active	Non-toxic	30	Active	Active	–	–
C[C@@H]1OCc2c(ccc(O)c2O)C1=O	Active	Non-toxic	–	Active	Active	–	–
C[C@H](CS)C(=O)N1CCC[C@H]1C(=O)O	–	–	–	–	–	Active	Active
CC1OCc2c(ccc(O)c2O)C1=O (racemic)	Active	Non-toxic	–	Active	Active	–	–
